Results taken from ChEMBL document CHEMBL1127357, “Synthesis and biochemical evaluation of a series of aminoflavones as potential inhibitors of protein-tyrosine kinases p56lck, EGFr, and p60v-src” (J Med Chem, 1994).

Key:
[1] = molecular target: Epidermal growth factor receptor (Homo sapiens, UniProt P00533); test: Inhibition of in vitro activity of EGFr enzyme from A431 cells in presence of 5 uM ATP; type: cell-based, A-431
In short: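 EGFr from human A431 shed membrane vesicles, solubilised in 4% Triton X-100/10% glycerol; 10 μg vesicle protein. Buffer 20 mM HEPES pH 7.4, 15 mM MgCl2, 4 mM MnCl2, 0.02% BSA, 5 μM [32P]ATP, 25 μg Glu:Ala:Tyr (6:3:1) copolymer, 250 ng EGF. 10 min at room temperature; TCA/pyrophosphate quench, filter wash, scintillation counting; autophosphorylation controls included.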

[2] = molecular target: Tyrosine-protein kinase Lck (Bos taurus); test: In vitro inhibition of protein-tyrosine activity of p56lck enzyme in presence of 50 uM ATP

Epidermal growth factor receptor, sequence (P00533 whole entry): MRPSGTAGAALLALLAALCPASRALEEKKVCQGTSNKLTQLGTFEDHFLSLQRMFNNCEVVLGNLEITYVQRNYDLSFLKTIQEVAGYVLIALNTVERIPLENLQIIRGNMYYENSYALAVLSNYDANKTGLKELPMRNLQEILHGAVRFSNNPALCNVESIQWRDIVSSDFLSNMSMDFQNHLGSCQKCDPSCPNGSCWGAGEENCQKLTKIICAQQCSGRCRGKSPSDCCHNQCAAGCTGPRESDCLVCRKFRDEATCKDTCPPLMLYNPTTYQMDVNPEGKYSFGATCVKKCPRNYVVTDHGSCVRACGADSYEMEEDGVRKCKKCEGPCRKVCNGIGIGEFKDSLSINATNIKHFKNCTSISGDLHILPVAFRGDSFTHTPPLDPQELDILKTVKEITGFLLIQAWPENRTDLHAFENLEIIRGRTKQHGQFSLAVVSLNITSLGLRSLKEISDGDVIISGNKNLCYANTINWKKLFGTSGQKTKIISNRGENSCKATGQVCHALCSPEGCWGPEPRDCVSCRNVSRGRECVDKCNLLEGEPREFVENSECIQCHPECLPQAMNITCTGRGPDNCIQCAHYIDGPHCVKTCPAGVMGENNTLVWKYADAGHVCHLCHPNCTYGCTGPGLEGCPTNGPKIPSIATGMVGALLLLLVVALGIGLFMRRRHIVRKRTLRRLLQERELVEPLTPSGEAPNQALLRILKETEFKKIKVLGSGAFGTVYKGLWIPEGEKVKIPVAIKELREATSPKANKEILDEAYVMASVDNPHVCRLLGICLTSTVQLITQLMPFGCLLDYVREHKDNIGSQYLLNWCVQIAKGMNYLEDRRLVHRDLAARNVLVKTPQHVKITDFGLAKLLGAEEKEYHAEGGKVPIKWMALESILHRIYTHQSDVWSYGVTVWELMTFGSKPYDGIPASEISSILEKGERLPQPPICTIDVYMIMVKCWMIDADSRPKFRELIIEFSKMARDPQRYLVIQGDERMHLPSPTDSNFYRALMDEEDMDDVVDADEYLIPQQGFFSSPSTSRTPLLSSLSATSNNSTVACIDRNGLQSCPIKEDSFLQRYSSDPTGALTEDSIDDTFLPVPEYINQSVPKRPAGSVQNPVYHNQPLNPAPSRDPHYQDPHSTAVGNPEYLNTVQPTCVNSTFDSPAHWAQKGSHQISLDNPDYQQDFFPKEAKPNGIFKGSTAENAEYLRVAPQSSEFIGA

Compound: Nc1ccc(-c2cc(=O)c3cc(N)ccc3o2)cc1
- IC50 [1]: 8.7 µM
- IC50 [2]: 103 µM

Compound: COc1cc([N+](=O)[O-])c2oc(-c3ccc([N+](=O)[O-])cc3)cc(=O)c2c1
- IC50 [2]: > 2000 µM

Compound: O=c1cc(-c2ccc([N+](=O)[O-])cc2)oc2c([N+](=O)[O-])cc(O)cc12
- IC50 [2]: > 2000 µM

Compound: COc1ccc(N)c2oc(-c3ccc(N)cc3)cc(=O)c12
- IC50 [1]: > 100 µM

Compound: Nc1cccc(-c2cc(=O)c3cc(N)ccc3o2)c1
- IC50 [1]: > 100 µM
- IC50 [2]: 200 µM

Compound: COc1ccc([N+](=O)[O-])c2oc(-c3ccc([N+](=O)[O-])cc3)cc(=O)c12
- IC50 [2]: > 2000 µM

Compound: Nc1ccc(-c2cc(=O)c3ccc(O)c(N)c3o2)cc1
- IC50 [1]: > 100 µM
- IC50 [2]: 328 µM

Compound: O=c1cc(-c2ccc([N+](=O)[O-])cc2)oc2ccc([N+](=O)[O-])cc12
- IC50 [2]: > 2000 µM

Compound: Nc1ccc(-c2cc(=O)c3cc(O)cc(N)c3o2)cc1
- IC50 [1]: > 100 µM
- IC50 [2]: 117 µM

Compound: O=c1cc(-c2ccc([N+](=O)[O-])cc2)oc2ccc([N+](=O)[O-])c(O)c12
- IC50 [2]: > 2000 µM

Compound: Nc1ccc(-c2cc(=O)c3cccc(N)c3o2)cc1
- IC50 [1]: > 100 µM
- IC50 [2]: 123 µM

Compound: O=c1cc(-c2ccc([N+](=O)[O-])cc2)oc2c([N+](=O)[O-])cccc12
- IC50 [2]: > 2000 µM

Compound: Nc1ccc(-c2cc(=O)c3cc(N)c(O)cc3o2)cc1
- IC50 [1]: 14.1 µM
- IC50 [2]: 141 µM

Compound: Nc1ccc(-c2cc(=O)c3c(N)c(O)c(N)cc3o2)cc1
- IC50 [1]: > 100 µM
- IC50 [2]: 18 µM

Compound: Nc1ccc(-c2cc(=O)c3c(O)ccc(N)c3o2)cc1
- IC50 [1]: > 100 µM
- IC50 [2]: 326 µM

Compound: Nc1ccc(-c2cc(=O)c3cc(N)c(O)c(N)c3o2)cc1
- IC50 [1]: > 100 µM
- IC50 [2]: 754 µM

Compound: Nc1cccc(-c2cc(=O)c3cc(N)c(O)cc3o2)c1
- IC50 [1]: > 100 µM
- IC50 [2]: 502 µM

Compound: O=c1cc(-c2ccc([N+](=O)[O-])cc2)oc2c([N+](=O)[O-])c(O)ccc12
- IC50 [2]: 1880 µM

Compound: O=c1cc(-c2ccc([N+](=O)[O-])cc2)oc2cc(O)c([N+](=O)[O-])cc12
- IC50 [2]: > 2000 µM

Compound: Nc1ccc(-c2cc(=O)c3c(O)c(N)ccc3o2)cc1
- IC50 [1]: > 100 µM
- IC50 [2]: 223 µM

Compound: O=c1cc(-c2ccc([N+](=O)[O-])cc2)oc2c([N+](=O)[O-])ccc(O)c12
- IC50 [2]: > 2000 µM

Compound: COc1cc(N)c2oc(-c3ccc(N)cc3)cc(=O)c2c1
- IC50 [1]: > 100 µM
- IC50 [2]: 382 µM

Compound: COc1cc(N)c2oc(-c3cccc(N)c3)cc(=O)c2c1
- IC50 [1]: > 100 µM

Compound: Nc1ccc(-c2cc(=O)c3cc(N)cc(N)c3o2)cc1
- IC50 [1]: > 100 µM
- IC50 [2]: 106 µM

Compound: Nc1cccc(-c2cc(=O)c3c(N)c(O)c(N)cc3o2)c1
- IC50 [1]: 7.8 µM
- IC50 [2]: 46 µM
